Results published in ChEMBL document CHEMBL1759925, “Rapidly photoactivatable ATP probes for specific labeling of tropomyosin within the actomyosin protein complex” (Bioorg Med Chem Lett, 2011).
Active and inactive are the calls of the source.

Experiments:
Gallus gallus [1] = organism: Gallus gallus; assay: Binding affinity to chicken skeletal muscle tropomyosin within actomyosin protein complex at 125 uM after 1 hr followed by 10 mins irradiation with UVA by chemiluminescent assay using avidin-horseradish peroxidase conjugate; assay type: tissue-based; settings: Muscle tissue
Outline: (§1)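 Actomyosin (3.9 µg) was incubated for 1 h with photoaffinity ATP probe in 30 mM Tris–HCl (pH 7.2), 5 mM MgCl₂ and 1 mM EGTA, then irradiated with 360 nm light. Photoproducts were resolved on 10% SDS–PAGE, transferred to PVDF, and labeled proteins visualized by chemiluminescence using avidin-HRP conjugate.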

Gallus gallus [2] = organism: Gallus gallus; assay: Binding affinity to chicken skeletal muscle tropomyosin within actomyosin protein complex at 125 uM after 1 hr followed by 10 mins irradiation with UVA by SDS-PAGE analysis using coomassie brilliant blue staining; assay type: tissue-based; settings: Muscle tissue
Gallus gallus [3] = organism: Gallus gallus; assay: Binding affinity to chicken skeletal muscle myosin within actomyosin protein complex at 125 uM after 1 hr followed by 10 mins irradiation with UVA by chemiluminescent method using avidin-horseradish peroxidase conjugate in presence of 1 mM of calcium chloride
Outline: (§2)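 Actomyosin (3.9 µg) was incubated with photoaffinity ATP probe for 1 h in 30 mM Tris–HCl (pH 7.2), 5 mM MgCl₂ and 1 mM CaCl₂, with no EGTA. Samples were then irradiated at 360 nm, separated by 10% SDS–PAGE and blotted to PVDF. Labeled bands were detected by chemiluminescence with avidin-HRP conjugate.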

Gallus gallus [4] = organism: Gallus gallus; assay: Binding affinity to chicken skeletal muscle tropomyosin within actomyosin protein complex at 125 uM after 1 hr followed by 10 mins irradiation with UVA by Western blot analysis; assay type: tissue-based; settings: Muscle tissue; outline: as §1
Gallus gallus [5] = organism: Gallus gallus; assay: Binding affinity to chicken skeletal muscle actin within actomyosin protein complex at 125 uM after 1 hr followed by 10 mins irradiation with UVA by chemiluminescent method using avidin-horseradish peroxidase conjugate in presence of 1 mM of calcium chloride; outline: as §2
Gallus gallus [6] = organism: Gallus gallus; assay: Binding affinity to chicken skeletal muscle tropomyosin within actomyosin protein complex at 125 uM after 1 hr followed by 10 mins irradiation with UVA by chemiluminescent assay using avidin-horseradish peroxidase conjugate in presence of 1 mM of calcium chloride; outline: as §2
Gallus gallus [7] = organism: Gallus gallus; assay: Binding affinity to chicken skeletal muscle actomyosin at 125 uM after 1 hr followed by 10 mins irradiation with UVA by chemiluminescent method using avidin-horseradish peroxidase conjugate in presence of 1 mM of calcium chloride; outline: as §2

Measured: Activity

Nc1ncnc2c1ncn2[C@@H]1O[C@H](COP(=O)(O)OP(=O)(O)OP(=O)(O)NCc2ccc(C3(C(F)(F)F)N=N3)cc2OCCOCCOCCNC(=O)CCCC[C@@H]2SC[C@@H]3NC(=O)N[C@@H]32)[C@@H](O)[C@H]1O
active: Gallus gallus [1] | Gallus gallus [2]

Nc1ncnc2c1ncn2[C@@H]1O[C@H](COP(=O)(O)OP(=O)(O)OP(=O)(O)NCc2ccc(C3(C(F)(F)F)N=N3)cc2)[C@@H](O)[C@H]1O
active: all assays above
